Bioassay records deposited in PubChem BioAssay by Sanford-Burnham Center for Chemical Genomics.
SENP7 inh – SENP7 protease inhibition | inhibition, % at 5 µM | 1.5% of 330,000 active | recombinant SENP7, Z-RLRGG-aminoluciferin luminescence, 40 min | Q9BQF6;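 active means inhibition above about 50% at the single test dose, limit read from the data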;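 further: plate controls were DMSO with enzyme for no effect and no enzyme buffer wells for full effect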
SENP8 block-1 – blocks the human protease SENP8. 1.2% of 330,000 active. AID 2540. inhibition, % at 10 µM. purified SENP8, Z-RLRGG-aminoluciferin cleavage, luminescence. Q96LD8; in the data active means inhibition above about 50%
SENP8 block-2 – blocks human SENP8 cleavage of Nedd8 substrate; Q96LD8; AID 602440; inhibition, % at 20 µM; 0.64% of 360,000 active; recombinant SENP8, Nedd8 substrate fluorescence; in the data active means inhibition mostly above about 40%, no sharp cut-off; inactive means mostly below about 27%
SENP6 inh – inhibitors of human SENP6 protease; 1.8% of 330,000 active; Recombinant SENP6 catalytic domain, aminoluciferin luminescence; Q9GZR1; inhibition, % at 10 µM;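 active means inhibition above about 50% at the single tested dose, limit read from the data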;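 further: plate controls were DMSO wells with enzyme for no effect and DMSO wells lacking enzyme for full effect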
Target sequence (Q9GZR1 628-1112 limits assumed): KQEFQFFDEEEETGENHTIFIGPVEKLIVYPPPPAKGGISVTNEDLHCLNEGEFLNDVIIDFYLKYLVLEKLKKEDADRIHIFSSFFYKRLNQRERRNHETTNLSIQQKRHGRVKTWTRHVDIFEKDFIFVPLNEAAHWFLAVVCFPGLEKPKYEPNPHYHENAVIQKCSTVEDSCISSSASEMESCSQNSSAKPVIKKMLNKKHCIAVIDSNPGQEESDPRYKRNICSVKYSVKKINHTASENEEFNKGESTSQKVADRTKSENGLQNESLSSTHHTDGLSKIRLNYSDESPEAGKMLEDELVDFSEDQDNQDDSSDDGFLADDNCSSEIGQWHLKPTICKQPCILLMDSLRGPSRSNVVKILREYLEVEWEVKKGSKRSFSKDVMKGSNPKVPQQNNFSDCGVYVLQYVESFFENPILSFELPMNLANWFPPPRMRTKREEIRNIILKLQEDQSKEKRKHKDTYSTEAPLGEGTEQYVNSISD
SENP1 inh – SENP1 (human) catalytic domain inhibition; Q9P0U3; recombinant SENP1 catalytic domain, CyPet-SUMO1-YPet FRET cleavage; inhibition, % at 10 µM; 0.21% of 360,000 active;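 active means inhibition at least 30% at 10 µM, raw YFP signal under a set limit, fluorescence ratio 0.5 to 1.5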;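 further: 0% = enzyme with DMSO and 100% = no enzyme wells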
Target sequence (Q9P0U3 419-644 limits assumed): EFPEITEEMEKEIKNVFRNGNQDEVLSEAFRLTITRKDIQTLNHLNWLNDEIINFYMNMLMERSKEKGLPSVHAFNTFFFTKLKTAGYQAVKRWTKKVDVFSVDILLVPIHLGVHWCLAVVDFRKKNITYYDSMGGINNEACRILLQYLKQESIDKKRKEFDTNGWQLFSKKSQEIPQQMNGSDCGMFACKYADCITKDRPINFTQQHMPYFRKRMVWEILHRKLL
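Assay system – human recombinant His6-tagged SENP1 catalytic domain enzyme · Input – SENP1 enzyme, 20 pM final · Buffer or medium – Tris pH 8 buffer plus EDTA, NaCl, BME, BSA, NP40, catalase · Schedule – 50 min reaction at room temperature · Technique – FRET read of cyan and yellow fluorescence · Control set – no-enzyme wells low, DMSO-plus-enzyme wells high control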
SENP8 confirm – confirmation of human SENP8 protease inhibitors; shares compounds with SENP7 inh; Recombinant SENP8, Z-RLRGG-aminoluciferin luminescence, 60 min; inhibition, % at 12.5 µM; 40% of 6,200 active;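 active means mean inhibition across replicates above about 50%, limit read from the data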
SENP6 confirm – human SENP6 inhibition, confirmed; shares compounds with SENP7 inh; recombinant SENP6, Z-RLRGG-aminoluciferin luminescence; inhibition, % at 12.5 µM; 58% of 6,200 active
SENP7 conf – human SENP7 inhibition, confirmed | shares compounds with SENP7 inh | inhibition, % at 12.5 µM | AID 488917 | 69% of 6,200 active | recombinant SENP7, Z-RLRGG-aminoluciferin luminescence, 40 min
Casp3 select – caspase-3 inhibition (SENP selectivity assay). shares compounds with SENP7 inh. purified caspase-3, Z-DEVD-aminoluciferin luminescence, 60 min. inhibition, % at 12.5 µM. 60% of 6,200 active. AID 488918;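 active means mean inhibition above about 50%, limit read from the data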;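 further: plate controls were enzyme with DMSO for no effect and wells without caspase-3 for full effect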
Luc interf – counter-screen for SENP inhibitors: luminescence interference; AID 488919; Pre-incubated SENP8/Z-RLRGG-aminoluciferin, luciferase luminescence interference; shares compounds with SENP7 inh; inhibition, % at 12.5 µM; 39% of 6,200 active;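 active means mean inhibition above about 50% when retested at one dose, limit read from the data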;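 further: plate controls were DMSO wells with completed reaction for no effect and substrate without enzyme for full effect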
Active calls of the source: *; i = inactive; . = not tested or not shown. Hits are enriched below; roughly 2.5% of the tested compounds scored in any of these assays.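 How the source made its calls, unless noted: active means mean inhibition above about 50% in the one-dose retest (limit read from the data); inactive means the rest.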

SMILES	SENP7 inh	SENP8 block-1	SENP8 block-2	SENP6 inh	SENP1 inh	SENP8 confirm	SENP6 confirm	SENP7 conf	Casp3 select	Luc interf
COc1ccc(NC(=O)c2ccc(OCC3CCCO3)cc2)cc1Cl (stereo not given)	67.3*	38.1	-0.8	55.5*	-0.6	8.2	39.8	73.4*	39.2	4.4
CC(C)(C)C(=O)Nc1cccc(-c2nc3ccccc3c(=O)o2)c1	-0.7	1.8	0.6	-4.5	-45.8	.	.	.	.	.
CC(C)Oc1ccc(CN2CCC2(C)C(=O)Nc2cccc3cccnc23)cc1 (stereo not given)	.	.	-29.2	.	-0.9	.	.	.	.	.
Cc1cc(Cl)ccc1NC(=O)/N=C1/NC(=O)CS1	.	.	8.4	.	2.2	.	.	.	.	.
CS(=O)(=O)c1ccc2nc(NC(=O)c3ccccc3Cl)sc2c1	5.3	1.1	-3.1	1.7	1.4	.	.	.	.	.
CC(=O)NN1C(=O)/C(=C\c2ccc(O)cc2)SC1=S	54.4*	59.8*	15.7	68.5*	54.6*	63.3*	60.8*	85.0*	81.8*	74.1*
CS(=O)(=O)c1ccc2nc(NC(=O)c3cc4ccccc4o3)sc2c1	54.1*	52.5*	i	82.9*	-0.7	16.6	14.1	40.7	33.5	6.4
Cc1ccc(OC/C(O)=C(\C#N)c2nc3ccccc3s2)cc1	18.6	75.9*	1.6	69.7*	-2.2	77.6*	80.1*	75.9*	75.3*	42.9
O=C(CN(Cc1ccccc1Cl)C(=O)c1csnn1)NC1CCCC1	2.6	-2.9	12.4	3.6	0.6	.	.	.	.	.
O=C(Nc1cccnc1)c1ccc(Oc2ccccc2)cc1	89.0*	78.3*	31.1	90.4*	1.7	85.0*	87.6*	98.4*	85.2*	70.2*
Fc1ccc(-c2nc(-c3cnccn3)no2)c(Cl)c1	85.1*	81.4*	13.1	87.7*	0.0	85.4*	84.8*	96.5*	93.7*	49.5
NC(=O)c1cc([N+](=O)[O-])ccc1NCc1cccc2ccccc12	-8.2	2.5	14.7	-7.3	-3.6	.	.	.	.	.
CC(=O)c1cccc(NC(=O)c2cc(C(C)C)on2)c1	-1.9	-3.8	20.0	16.9	2.5	.	.	.	.	.
CCCC1=NN(c2ccc([N+](=O)[O-])cc2)C(=O)/C1=C/N(C)C	98.9*	94.5*	21.1	97.9*	0.6	94.9*	95.4*	101.2*	96.4*	96.0*
COc1ccc(-c2cc(C(=O)O)c(C)o2)cc1OC	82.0*	73.4*	6.0	87.4*	1.6	84.6*	83.9*	96.6*	90.2*	84.6*
NS(=O)(=O)c1ccc(NC(=O)c2ccc3c(c2)CCCC3)cc1	-3.0	-4.8	6.4	-2.5	-1.7	.	.	.	.	.
Cn1c(=O)c2c(ncn2CC(=O)N/N=C/C=C\c2ccccc2[N+](=O)[O-])n(C)c1=O	-4.4	0.0	.	-10.1	.	.	.	.	.	.
CCCN(Cc1nnc(-c2cccs2)o1)C(=O)CN1C(=O)NC2(CCCCC2C)C1=O (stereo not given)	-4.2	-13.9	6.1	-13.6	-0.3	.	.	.	.	.
O=S(=O)(c1ccccc1)c1nc(-c2ccccc2Cl)oc1NCCCN1CCOCC1	1.4	13.1	-105.5	-8.8	-0.3	.	.	.	.	.
COc1ccc(C(=O)c2c(C(F)(F)F)oc3c2C(=O)c2ccccc2C3=O)cc1	26.7	47.4	81.4*	70.2*	3.5	27.3	69.6*	15.4	71.8*	-5.6
CCc1nc2ccc(C(=O)N3CCN(S(=O)(=O)CC)CC3)cn2c1N(C)C(=O)c1cccc(OC)c1	.	.	-0.7	.	1.8	.	.	.	.	.
COc1ccccc1CNC(=O)c1ccccc1C(=O)NC(CC(C)C)C(=O)NCc1ccccc1OC (stereo not given)	0.7	-7.5	-0.5	-7.6	2.0	.	.	.	.	.
CC(C)=CC(=O)Nc1ccc(OCc2ccccc2)cc1	57.5*	48.6	1.1	72.5*	-2.0	34.6	48.6	75.6*	41.6	44.9
O=C1/C(=N\S(=O)(=O)c2cccs2)C([n+]2ccc(CCCc3ccccc3)cc2)=C([O-])c2ccccc21	21.3	38.8	31.9	59.7*	2.8	-9.9	28.2	4.9	-0.9	-11.4
CCOC(=O)COc1ccc(-c2nnc(-c3ccccc3)o2)cc1	74.1*	26.5	-35.4	78.5*	1.5	48.6	49.0	68.4*	72.4*	13.8
SMILES	SENP7 inh	SENP8 block-1	SENP8 block-2	SENP6 inh	SENP1 inh	SENP8 confirm	SENP6 confirm	SENP7 conf	Casp3 select	Luc interf
CC1CCN(C(=O)CCc2nnc(-c3ccccc3)o2)CC1	0.1	-0.7	16.2	13.5	0.6	.	.	.	.	.
CCOc1cc(OCC)cc(C(=O)N2CCC[C@H]2C(=O)N2CCC[C@H]2C(=O)N[C@H](C)c2ccccc2)c1	.	.	18.6	.	0.2	.	.	.	.	.
COc1cc(OC)c(-c2nc3ccccc3s2)cc1OC	4.1	-10.1	-399.0	-8.1	-1.2	.	.	.	.	.
CCc1ccc(C(=O)Cn2ccsc2=N)cc1	80.7*	74.9*	2.6	78.6*	2.4	58.4*	53.5*	84.2*	65.5*	74.3*
COc1ccc(-c2cc(C(=O)N3CCCCCC3)no2)cc1	47.6	38.2	20.6	57.3*	1.7	40.7	50.3*	82.6*	56.3*	24.0
CCN(CC)CCCNC1=C(Cl)C(=O)c2ccccc2C1=O	11.0	22.3	46.7*	75.4*	-0.9	41.1	66.8*	20.6	54.6*	3.1
CS(=O)(=O)N(CC(=O)NC1CCCC1)C1CCCCC1	-0.5	-3.5	7.3	-12.5	1.1	.	.	.	.	.
COc1cccc(CNc2cnc3ccccc3c2)c1O	38.1	41.6	-303.8	59.8*	-7.1	37.0	34.7	77.0*	34.5	61.2*
O=C(Nc1sc2c(c1C(=O)O)CCCC2)c1cccc(Cl)c1	38.5	91.0*	-17.5	91.9*	3.4	96.2*	96.1*	99.4*	87.1*	95.7*
COC(=O)CCN(C(=O)c1cc(OC)c(OC)c(OC)c1)c1ccccn1	0.2	4.8	7.9	-21.1	0.4	.	.	.	.	.
O=C(COC(=O)c1cc(=O)[nH]c2ccccc12)c1ccc(Br)cc1	-11.7	-3.5	-199.0	10.8	-30.8	.	.	.	.	.
Cc1ccc(S(=O)(=O)CCC(=O)Nc2nc(-c3ccncc3)cs2)cc1	-6.7	5.2	1.3	51.9*	-1.3	9.5	5.5	-7.2	-1.4	0.3
CC(C)Cc1cc(C(=O)Nc2ccc3c(c2)OCO3)no1	53.1*	39.9	8.8	66.4*	4.3	16.6	39.0	79.7*	59.9*	7.6
Cc1cc(C)nc(NC(=O)c2ccc3c(c2)OCO3)c1	80.5*	58.7*	.	70.8*	.	75.3*	74.5*	90.4*	87.6*	75.8*
Cc1cc(C)c[n+](C2=C([O-])c3ccccc3C(=O)/C2=N\S(=O)(=O)c2cccs2)c1	14.7	21.2	75.0*	54.8*	0.5	39.5	58.9*	21.8	-4.2	-8.1
Cc1ccc(NC(=O)NNS(=O)(=O)c2ccc(Br)cc2)cc1	4.2	1.6	24.3	-17.0	-0.3	.	.	.	.	.
